Measured values published in ChEMBL document CHEMBL1781898, “Orally active achiral N-hydroxyformamide inhibitors of ADAM-TS4 (aggrecanase-1) and ADAM-TS5 (aggrecanase-2) for the treatment of osteoarthritis” (Bioorg Med Chem Lett, 2011).

Assays:
[1] = target: Matrix metalloproteinase-14 (Homo sapiens, UniProt P50281); assay: Inhibition of recombinant human MMP-14 assessed as substrate cleavage after 20 hrs by fluorescence assay
Method in brief: (§1)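 Enzyme inhibition IC50s derived from at least six measurements, standard errors normally <5% within an assay; a standard compound run to keep assay-to-assay variability within twofold.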

Interstitial collagenase = target: T1, Interstitial collagenase (Homo sapiens, UniProt P03956); assay: Inhibition of recombinant human MMP-1 assessed as substrate cleavage after 20 hrs by fluorescence assay; method in brief: as §1
T1 sequence (P03956 whole entry): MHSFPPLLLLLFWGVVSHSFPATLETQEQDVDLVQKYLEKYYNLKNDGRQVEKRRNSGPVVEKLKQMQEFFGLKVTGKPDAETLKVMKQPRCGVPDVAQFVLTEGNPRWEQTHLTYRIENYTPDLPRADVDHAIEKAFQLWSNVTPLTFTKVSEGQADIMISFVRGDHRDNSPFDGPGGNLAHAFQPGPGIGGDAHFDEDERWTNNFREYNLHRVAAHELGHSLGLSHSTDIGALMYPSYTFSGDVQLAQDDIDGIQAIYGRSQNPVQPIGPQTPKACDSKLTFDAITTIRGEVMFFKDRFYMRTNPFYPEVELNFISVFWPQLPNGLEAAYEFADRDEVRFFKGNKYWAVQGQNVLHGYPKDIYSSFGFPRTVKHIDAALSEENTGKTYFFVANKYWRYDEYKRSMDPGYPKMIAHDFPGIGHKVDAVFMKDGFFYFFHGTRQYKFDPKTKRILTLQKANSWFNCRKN

[2] = target: Matrix metalloproteinase-9 (Homo sapiens, UniProt P14780); assay: Inhibition of recombinant human MMP-9 assessed as substrate cleavage after 20 hrs by fluorescence assay; method in brief: as §1
Chain of Matrix metalloproteinase-9 (P14780 whole entry): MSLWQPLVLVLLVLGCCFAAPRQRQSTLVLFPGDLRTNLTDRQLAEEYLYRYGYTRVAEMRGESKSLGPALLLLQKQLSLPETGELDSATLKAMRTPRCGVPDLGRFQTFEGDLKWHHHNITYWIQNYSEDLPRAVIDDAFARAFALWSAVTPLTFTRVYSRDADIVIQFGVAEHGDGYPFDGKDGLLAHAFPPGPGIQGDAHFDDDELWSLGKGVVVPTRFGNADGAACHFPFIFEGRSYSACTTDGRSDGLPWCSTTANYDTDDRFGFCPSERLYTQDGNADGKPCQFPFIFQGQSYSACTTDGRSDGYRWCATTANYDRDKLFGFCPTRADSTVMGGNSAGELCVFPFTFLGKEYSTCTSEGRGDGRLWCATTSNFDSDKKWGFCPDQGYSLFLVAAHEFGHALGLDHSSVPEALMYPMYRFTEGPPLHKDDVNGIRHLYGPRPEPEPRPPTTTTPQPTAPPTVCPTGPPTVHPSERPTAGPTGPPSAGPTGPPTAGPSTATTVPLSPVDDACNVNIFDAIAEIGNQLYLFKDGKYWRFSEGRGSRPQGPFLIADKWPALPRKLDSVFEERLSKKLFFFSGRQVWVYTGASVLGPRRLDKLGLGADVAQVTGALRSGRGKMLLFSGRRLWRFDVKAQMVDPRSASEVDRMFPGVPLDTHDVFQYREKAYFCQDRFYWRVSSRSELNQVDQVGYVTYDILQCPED

[3] = Intrinsic clearance in human liver microsomes; format: ADME, Microsome
Method in brief: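 Human liver microsome metabolism; intrinsic clearance expressed as μL/min/mg, reported as mean of eight separate experiments.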

[4] = Volume of distribution at steady state in rat at 2 mg/kg, iv; format: ADME, organism-based; set-up: dose 2 mg/kg, route intravenous; details: in vivo, read-out: Vdss
Method in brief: (§2)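 Rat iv PK: 2 mg/kg iv, n = 2 animals; clearance, half-life and Vdss determined.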

[5] = Half life in rat at 2 mg/kg, iv; format: ADME, organism-based; set-up: dose 2 mg/kg, route intravenous; details: in vivo; method in brief: as §2
[6] = Lipophilicity, log D of the compound; format: physicochemical; details: octanol/water
[7] = Thermodynamic solubility of the compound in phosphate buffer at pH 7.4 after 24 hrs; format: physicochemical; details: read-out: Therm_solubility
[8] = Free drug level in human; format: ADME, organism-based; details: in vivo
[9] = Free drug level in rat; format: ADME, organism-based; details: in vivo
[10] = Free drug level in dog; format: ADME, organism-based, Canis lupus familiaris; details: in vivo
[11] = Intrinsic clearance in human hepatocytes measured per million cells; format: ADME, cell-based, Liver, Hepatocyte
Method in brief: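 Human hepatocyte metabolism; intrinsic clearance expressed as μL/min/10⁶ cells, reported as mean of six separate experiments.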

[12] = Apparent permeability across apical to basolateral side in human Caco2 cells at 10 uM; format: ADME, cell-based; details: Caco-2
[13] = Clearance in mouse; format: ADME, organism-based; details: in vivo
[14] = Volume of distribution at steady state in mouse; format: ADME, organism-based; details: in vivo, read-out: Vdss
[15] = Clearance in rat at 2 mg/kg, iv and 3 to 10 mg/kg, po; format: ADME, organism-based; details: in vivo
[16] = Half life in rat at 2 mg/kg, iv and 3 to 10 mg/kg, po; format: ADME, organism-based; details: in vivo
[17] = Volume of distribution at steady state in rat at 2 mg/kg, iv and 3 to 10 mg/kg, po; format: ADME, organism-based; details: in vivo, read-out: Vdss
[18] = Clearance in dog at 1 mg/kg, iv and 1 mg/kg, po; format: ADME, organism-based, Canis lupus familiaris; details: in vivo
[19] = Volume of distribution at steady state in dog at 1 mg/kg, iv and 1 mg/kg, po; format: ADME, organism-based, Canis lupus familiaris; details: in vivo, read-out: Vdss
[20] = Oral bioavailability in mouse; format: ADME, organism-based; details: in vivo
[21] = Oral bioavailability in rat; format: ADME, organism-based; details: in vivo
[22] = Inhibition of aggrecanase activity in human late stage diseased osteoarthritis cartilage explant assessed as inhibition of aggrecan degradation measuring ARGSVIL neo-peptide release
[23] = Inhibition of aggrecanase activity in IL-1-stimulated human osteoarthritis cartilage explant assessed as inhibition of aggrecan degradation measuring ARGSVIL neo-peptide release
[24] = Absolute bioavailability in mouse; format: ADME, organism-based; details: in vivo
[25] = Absolute bioavailability in rat; format: ADME, organism-based; details: in vivo
[26] = Absolute bioavailability in dog; format: ADME, organism-based, Canis lupus familiaris; details: in vivo
Cytochrome P450 1A2 = target: T2, Cytochrome P450 1A2 (Homo sapiens, UniProt P05177); assay: Inhibition of CYP1A2; format: ADME
T2 sequence (P05177 whole entry): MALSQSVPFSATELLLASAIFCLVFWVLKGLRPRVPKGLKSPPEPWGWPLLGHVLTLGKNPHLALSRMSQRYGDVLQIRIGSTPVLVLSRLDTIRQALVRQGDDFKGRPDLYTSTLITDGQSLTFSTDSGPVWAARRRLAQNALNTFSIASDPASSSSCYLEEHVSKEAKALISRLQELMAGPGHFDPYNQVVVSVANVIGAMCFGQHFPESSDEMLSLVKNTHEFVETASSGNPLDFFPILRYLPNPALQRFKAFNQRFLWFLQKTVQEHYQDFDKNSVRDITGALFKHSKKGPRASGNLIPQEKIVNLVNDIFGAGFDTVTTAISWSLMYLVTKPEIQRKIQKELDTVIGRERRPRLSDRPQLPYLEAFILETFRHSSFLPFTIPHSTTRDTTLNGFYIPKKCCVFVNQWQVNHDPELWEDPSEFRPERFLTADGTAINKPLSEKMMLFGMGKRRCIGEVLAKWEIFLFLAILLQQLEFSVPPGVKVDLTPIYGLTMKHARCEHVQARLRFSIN
Method in brief: (§3)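 Inhibition of cytochrome P450 isoforms 1A2, 2C9, 2C19, 2D6 and 3A4, reported as pIC50.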

Cytochrome P450 2C9 = Cytochrome P450 2C9 (Homo sapiens, UniProt P11712); assay: Inhibition of CYP2C9; format: ADME; method in brief: as §3
Chain of Cytochrome P450 2C9 (P11712 whole entry): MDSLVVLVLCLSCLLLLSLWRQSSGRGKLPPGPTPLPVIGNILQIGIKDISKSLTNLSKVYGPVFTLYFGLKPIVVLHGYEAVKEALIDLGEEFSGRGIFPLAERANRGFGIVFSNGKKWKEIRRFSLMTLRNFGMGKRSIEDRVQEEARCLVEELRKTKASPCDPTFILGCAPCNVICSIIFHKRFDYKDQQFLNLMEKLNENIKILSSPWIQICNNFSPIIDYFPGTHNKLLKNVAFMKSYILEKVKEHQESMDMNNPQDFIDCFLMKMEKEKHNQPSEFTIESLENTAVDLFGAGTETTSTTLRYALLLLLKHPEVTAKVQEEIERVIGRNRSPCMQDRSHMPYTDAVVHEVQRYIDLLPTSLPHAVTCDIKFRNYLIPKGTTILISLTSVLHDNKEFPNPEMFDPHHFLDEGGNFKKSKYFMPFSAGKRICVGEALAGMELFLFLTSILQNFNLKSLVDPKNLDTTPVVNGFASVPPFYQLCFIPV

Cytochrome P450 2C19 = Cytochrome P450 2C19 (Homo sapiens, UniProt P33261); assay: Inhibition of CYP2C19; format: ADME; method in brief: as §3
Chain of Cytochrome P450 2C19 (P33261 whole entry): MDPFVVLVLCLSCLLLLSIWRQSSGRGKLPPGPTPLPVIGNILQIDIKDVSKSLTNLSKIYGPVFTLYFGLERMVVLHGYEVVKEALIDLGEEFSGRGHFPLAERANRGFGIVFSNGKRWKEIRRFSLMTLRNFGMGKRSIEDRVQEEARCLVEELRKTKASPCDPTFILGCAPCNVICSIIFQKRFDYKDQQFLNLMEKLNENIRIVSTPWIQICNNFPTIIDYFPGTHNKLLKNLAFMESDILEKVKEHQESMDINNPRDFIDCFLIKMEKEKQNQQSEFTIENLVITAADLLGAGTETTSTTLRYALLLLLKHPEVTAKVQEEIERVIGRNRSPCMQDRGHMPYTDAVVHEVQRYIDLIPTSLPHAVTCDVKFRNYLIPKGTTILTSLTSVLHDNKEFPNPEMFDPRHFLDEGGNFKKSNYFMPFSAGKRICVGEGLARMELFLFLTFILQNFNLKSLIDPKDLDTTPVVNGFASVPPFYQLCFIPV

- IC50 [1]: > 23000 nM
- IC50 (Interstitial collagenase): > 10000 nM
- IC50 [2]: > 25000 nM
- microsomal CLint [3]: 3.1 µL/min/mg
- Vd [4]: 3 L/kg
- half-life [5]: 8.9 h
- logD [6]: 0.9
- solubility thermodynamic at 24 h [7]: > 1000 µM
- fraction unbound [8]: > 0.5
- fraction unbound [9]: > 0.5
- fraction unbound [10]: > 0.5
- hepatocyte CLint [11]: < 2 µL/min/1e6 cells
- Papp A→B at 10 µM [12]: 8.3 ×10⁻⁶ cm/s
- clearance [13]: 30 mL/min/kg
- Vd [14]: 2.5 L/kg
- clearance [15]: 24 mL/min/kg
- half-life [16]: 8.9 h
- Vd [17]: 3 L/kg
- clearance [18]: 13 mL/min/kg
- Vd [19]: 10.9 L/kg
- bioavailability [20]: 54%
- bioavailability [21]: 45%
- IC50 [22]: 150 nM
- IC50 [23]: 120 nM
- bioavailability [24]: 54%
- bioavailability [25]: 45%
- bioavailability [26]: 52%
- inhibition (INH) (Cytochrome P450 1A2): Not Active
- inhibition (INH) (Cytochrome P450 2C9): Not Active
- inhibition (INH) (Cytochrome P450 2C19): Not Active
Compound: Cc1noc(C)c1CCC1CCN(S(=O)(=O)CC2(N(O)C=O)CCOCC2)CC1
